# The list is not random: actives were taken first. Their share in the collection is about 1.2%.
# Diaph act CS: diaphorase activation or chemical reduction counter-screen; Diaphorase/resazurin coupled assay, resorufin fluorescence, 16 min; hits give high values; 1 = vehicle wells, 0 = NADH-free wells; activation factor at 20 µM; 190,000 compounds, 0.005% hits; AID 1229;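 active = diaphorase activity raised at least twofold by the compound at 20 µM; inactive = activation factor below 2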
#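 Material: bacterial diaphorase enzyme (C. kluyveri); amount: enzyme 0.07 U/mL final; reagent: NADH substrate 0.114 mM plus resazurin dye 0.1 mM, final; doses: single compound dose of 20 µM, 1% DMSO final; timing: 16 min enzyme reaction, ambient temperature; measured by: fluorescence of resorufin, 544 nm excitation, 590 nm emission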
# PfGluPho inh: PfG6PD (Plasmodium falciparum) enzyme inhibition; PfGluPho enzyme, NADPH resazurin-diaphorase fluorescence; inhibition, % at 20 µM; 350,000 compounds, 0.78% hits; AID 504690;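 active = inhibition reaching at least a set limit at 20 µM in the primary screen, cut at about 59% in these data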
# HKDC1 inhibitor: HKDC1 (human) hexokinase inhibition; AID 493160; inhibition, % at 20 µM; 340,000 compounds, 0.16% hits; Q2TB90; recombinant HKDC1, G6PDH/diaphorase resazurin coupled fluorescence;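 active = inhibition above about 35% when tested at 20 µM, limit read from the data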
# Target sequence (Q2TB90 whole entry, looked up): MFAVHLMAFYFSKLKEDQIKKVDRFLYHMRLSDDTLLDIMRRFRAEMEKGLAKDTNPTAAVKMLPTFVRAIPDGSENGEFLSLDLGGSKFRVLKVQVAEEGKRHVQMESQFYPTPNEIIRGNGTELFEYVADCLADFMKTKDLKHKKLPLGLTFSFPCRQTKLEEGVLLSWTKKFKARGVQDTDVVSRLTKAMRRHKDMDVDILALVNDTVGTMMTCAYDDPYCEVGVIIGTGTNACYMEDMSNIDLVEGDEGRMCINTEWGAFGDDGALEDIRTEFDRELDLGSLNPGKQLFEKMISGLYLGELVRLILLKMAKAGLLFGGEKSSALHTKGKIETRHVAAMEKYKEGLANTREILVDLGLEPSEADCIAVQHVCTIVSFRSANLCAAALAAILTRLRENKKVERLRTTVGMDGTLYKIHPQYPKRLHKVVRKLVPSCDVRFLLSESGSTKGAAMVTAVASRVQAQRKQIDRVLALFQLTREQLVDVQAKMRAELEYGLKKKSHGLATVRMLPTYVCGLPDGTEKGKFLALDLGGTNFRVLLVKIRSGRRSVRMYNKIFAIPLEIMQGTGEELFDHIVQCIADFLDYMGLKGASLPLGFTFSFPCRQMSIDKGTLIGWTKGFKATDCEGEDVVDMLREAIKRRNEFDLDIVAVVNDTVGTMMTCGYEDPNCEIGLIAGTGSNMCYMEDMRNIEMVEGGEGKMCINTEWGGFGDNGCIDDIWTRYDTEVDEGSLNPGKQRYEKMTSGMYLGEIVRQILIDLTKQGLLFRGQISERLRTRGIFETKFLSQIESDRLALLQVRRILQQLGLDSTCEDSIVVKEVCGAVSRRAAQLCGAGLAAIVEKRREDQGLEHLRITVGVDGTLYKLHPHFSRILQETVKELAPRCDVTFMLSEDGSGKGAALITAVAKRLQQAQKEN
#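 Assay system – recombinant HKDC1 (HK5) hexokinase enzyme, produced in-house · Input – HKDC1 at 5 µg/mL · Reagent – glucose plus 1 mM ATP as hexokinase substrates · Timing – 90 min reaction incubation at room temperature, dark · Measured by – G6PDH/diaphorase-coupled fluorescence, 1 mM NADP, 100 µM resazurin, 525/613 nm · Benchmarks – DMSO-enzyme wells negative, buffer-substituted wells positive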
# G6PDH CS: L. mesenteroides G6PDH inhibition counter-screen | Purified L. mesenteroides G6PDH, diaphorase/resazurin coupled fluorescence, 45 min | inhibition, % at 5 µM | 200,000 compounds, 0.12% hits; in the data active = inhibition above about 50%
# Diaph inh CS: diaphorase inhibition or chemical oxidation counter-screen. diaphorase resazurin-to-resorufin fluorescence, NADH, 16 min; bacterial (C. kluyveri) enzyme, not human. AID 1217. inhibition, % at 20 µM. 190,000 compounds, 0.69% hits;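 active = primary screen inhibition at 20 µM above a set limit, cut at about 50% in these data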
#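 Benchmarks: positive control wells lacking NADH, neutral wells with DMSO only. System: bacterial diaphorase enzyme (C. kluyveri). Input: 0.14 U/mL diaphorase, enzyme working solution. Detection: resorufin fluorescence, excitation 544 nm, emission 590 nm. Times: 16-min room-temperature incubation before reading.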
# HKDC1 act conf: confirmation of human HKDC1 activators; shares compounds with HKDC1 inhibitor; recombinant HKDC1, G6PDH/diaphorase resazurin fluorescence; hits give low values; inhibition, % at 20 µM; 740 compounds, 14% hits; AID 504708;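 active = inhibition at or below a set negative limit, negative inhibition meaning the enzyme was activated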
# Hits are given with their value; i = inactive; nt = not tested or not shown.
SMILES,Diaph act CS,PfGluPho inh,HKDC1 inhibitor,G6PDH CS,Diaph inh CS,others
COC1=C(OC)[C@]23CCc4ccc(OC)c(OC)c4[C@]2(CCN3C)CC1=O,nt,i,i,nt,nt,
Brc1ccc(C2N3CCCN23)cc1 (stereo not given),i,i,i,i,i,HKDC1 act conf=i
COc1ccccc1N1C(=O)NC(=O)/C(=C/c2ccc([N+](=O)[O-])s2)C1=O,nt,72.1,i,nt,nt,
Oc1ccccc1/C=N/NP(=S)(c1ccccc1)c1ccccc1,i,i,i,i,i,
O=C1NC(=S)NC(=O)C1=Cc1ccc2c(c1)CCN2CCCCl,nt,i,59.0,nt,nt,HKDC1 act conf=i
COc1cccc(N2C(=O)NC(=O)/C(=C/c3ccc4c(c3)Cc3ccccc3-4)C2=O)c1,i,i,i,i,i,
CC[C@H](C)/C=C(C)/C=C/C1=CC2=C(Cl)C(=O)[C@](C)(OC(C)=O)C(=O)C2=CO1,nt,i,58.9,nt,nt,HKDC1 act conf=i
CCN1C(=O)NC(=O)/C(=C/c2cc(C)n(-c3sc(C)c(C)c3C#N)c2C)C1=O,i,i,i,i,i,
c1ccc2c(c1)-c1cccc3cccc-2c13,nt,i,i,nt,nt,
O=C1NC(=S)N(c2ccccc2)C(=O)/C1=C/c1ccco1,nt,i,67.6,nt,nt,
COc1cc(CN2CCCC(C(=O)c3sccc3C)C2)cc(OC)c1O (stereo not given),i,i,i,56.8,i,
COc1ccc(CN2C(=O)NC(=O)/C(=C/c3ccc([N+](=O)[O-])s3)C2=O)cc1,nt,67.4,i,nt,nt,
CSc1nc(N2CCN(C)CC2)c2ccccc2n1,i,i,i,i,56.8,
O=c1nc(/C=C/c2ccc(Cl)cc2Cl)cc(C(F)(F)F)[nH]1,nt,i,35.1,nt,nt,HKDC1 act conf=i
COC(=O)C1=C(c2ccc(OC)c(OC)c2)C[C@@H]2CC[C@H]1N2C(=O)NCC1CC1,nt,i,i,nt,nt,
CC(=O)c1c(C)n(Cc2ccccc2)c2ccc(O)cc12,nt,i,i,nt,nt,
Cc1ccc(N2C(=O)NC(=O)/C(=C\c3cc(C)n(-c4sc5c(c4C#N)CCCC5)c3C)C2=O)cc1,i,i,66.1,i,i,HKDC1 act conf=i
Cc1ccccc1N1C(=O)NC(=O)/C(=C\c2ccc3c(c2)CCCN3Cc2ccccc2)C1=O,i,i,35.1,i,i,HKDC1 act conf=i
COc1ccc(N2C(=O)NC(=O)/C(=C\c3ccc([N+](=O)[O-])s3)C2=O)cc1,i,63.1,i,i,i,
COc1ccc(CCNC(=O)c2c(N)n(CCN3CCOCC3)c3nc4ccccc4nc23)cc1OC,i,i,i,i,51.0,
O=C1NC(=S)N(Cc2ccco2)C(=O)/C1=C\c1cccs1,i,nt,nt,i,90.1,
C[C@]12CCC3C(CCC4=C/C(=N/OCC(=O)NC(CCC(=O)O)C(=O)O)CC[C@@]43C)C1CCC2O (stereo not given in full),nt,i,i,nt,nt,
CCOc1ccc(NC(=O)CCNC(=O)N2C[C@H]3C[C@@H](C2)c2cccc(=O)n2C3)cc1,nt,i,i,nt,nt,
O=P(NS(=O)(=O)c1ccc(Cl)cc1)(Oc1ccccc1)Oc1ccccc1,i,i,i,i,i,
COc1cc(/C=C(/C)[N+](=O)[O-])ccc1OCc1ccccc1Cl,i,i,i,i,i,
SMILES,Diaph act CS,PfGluPho inh,HKDC1 inhibitor,G6PDH CS,Diaph inh CS,others
NC(N)=Nc1ccc2[nH]c3c(c2c1)C[C@@]1(O)[C@H]2Cc4ccc(O)c5c4[C@@]1(CCN2CC1CC1)[C@H]3O5,nt,96.6,i,nt,nt,
COc1ccc2c(c1)CC1(CN2C)C(=O)NC(=O)N(CCc2ccccc2)C1=O (stereo not given),i,i,i,i,i,
Oc1ccc(Cl)c(Cl)c1Cl,nt,i,i,nt,nt,
COc1ccccc1CCNC1C2CC3CC(C2)CC1C3 (stereo not given),i,i,i,i,i,
O=C(O)c1cccc2c1NC(C(=O)O)C1CC(Sc3ccccc3[N+](=O)[O-])C(Cl)C21 (stereo not given),i,i,i,i,92.6,
COc1ccccc1CNC(=O)CCC(=O)N1C[C@H]2C[C@@H](C1)c1cccc(=O)n1C2,nt,i,i,nt,nt,
CCN(CC)CCNC(=O)c1c(O)c2ccccc2n(Cc2ccccc2)c1=O,i,i,i,i,i,
CCn1nc(-c2cccs2)nc2c(=O)n(C)c(=O)nc1-2,i,107.1,i,58.4,i,
CN[C@@H]1C[C@@H](c2ccc(Cl)c(Cl)c2)c2ccccc21,i,nt,nt,i,72.5,
CC(=O)OC1C(=O)OCC23CCC4(C)OC4C2OC2CC(OC(=O)C=CC=CC(=O)OCCC1C)C3(C)C21CO1 (stereo not given),nt,i,i,nt,nt,
O=C1NC(=O)N(Cc2ccc(F)cc2)C(=O)/C1=C\c1ccc([N+](=O)[O-])s1,nt,71.2,i,nt,nt,
CCCCn1c(NC(=O)c2ccco2)c(C(=O)OCC)c2nc3ccccc3nc21,i,i,i,i,66.1,
CCOc1cc(C=C2C(=O)NC(=S)NC2=O)ccc1O,nt,i,i,nt,nt,
Cc1ccc(C2N3CCCN23)cc1 (stereo not given),nt,i,i,nt,nt,
COC(=O)C1=C(c2cccc(C#N)c2)C[C@@H]2CC[C@H]1N2C(=O)NCCNC(C)=O,nt,i,i,nt,nt,
C=C1C(O)(c2ccccc2)C2CC[N+]1(C)CC2 (stereo not given),i,i,i,i,i,
COc1cc(CN2CCCC(C(=O)c3sccc3C)C2)cc(Cl)c1O (stereo not given),i,i,i,i,i,
C[C@]12CCC3C(CC[C@H]4C[C@H](O)CC[C@]34C)C1[C@@H](O)[C@@H](O)[C@@H]2O (stereo not given in full),nt,i,i,nt,nt,
N=C1c2ccccc2CN1NC(=O)c1ccco1,nt,i,i,nt,nt,
O=C1C=Cc2ccccc2C1=O,i,nt,nt,61.8,78.4,
CCCN1CCCC(C(=O)c2cc(C)c(OC)c(C)c2)C1 (stereo not given),nt,i,i,nt,nt,
CC1CCC(C)(NS(=O)(=O)OCC(Cl)(Cl)Cl)CC1 (stereo not given),nt,i,37.8,nt,nt,HKDC1 act conf=i
COc1cc(O)cc2c1cc([N+](=O)[O-])c1c(C(=O)O)cc3c(c12)OCO3,nt,i,35.8,nt,nt,HKDC1 act conf=i
CCOC(=O)c1c(-n2c(C)cc(C=C3C(=O)NC(=S)NC3=O)c2C)sc2c1CCCC2,i,i,58.6,i,i,HKDC1 act conf=i
CC(=O)c1c(C)n(C2CCCCC2)c2ccc(O)cc12,i,i,i,i,50.5,
C=C1C2[C@H](OC(C)=O)[C@@H]3CC(=O)[C@]4(C)OC[C@@]3(C)[C@@]4(O)[C@@H](OC(C)=O)[C@H](OC(C)=O)[C@@]2(COC(=O)c2ccccc2)[C@@H](OC(C)=O)C[C@@H]1O (stereo not given in full),nt,i,i,nt,nt,
Oc1cc2c(cc1O)[C@H]1c3ccccc3CN[C@@H]1CC2,i,nt,nt,i,64.6,
CCC(C)N1C(=O)NC(=O)C2(Cc3c(ccc4ccccc34)N(C)C2)C1=O (stereo not given),i,i,i,i,73.8,
O=C1NC(=O)N(Cc2ccco2)C(=O)/C1=C/c1ccc(-c2cccc([N+](=O)[O-])c2)o1,i,90.1,36.9,i,i,

# Screening data deposited in PubChem by Sanford-Burnham Center for Chemical Genomics.
